High-throughput results (PubChem)
An excerpt weighted towards active compounds, which were near 4.4% of everything screened.
m5-HT2A agonist: agonists of mouse serotonin 5-HT2A receptor (HTR2A); P35363; CHO-K1 mHTR2A beta-arrestin complementation, luminescence; percent of 30 µM serotonin response; activation, % at 7.6 µM; actives 0.66% (n = 360,000);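 active = activation above a run cutoff, the mean activation of all tested compounds plus 3 SD, cut at about 14% in these data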;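 also: 0% = plate median of compound wells and 100% = 30 µM serotonin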
AHR act: activates the human aryl hydrocarbon receptor. P35869. AHR-responsive luciferase reporter cells, luminescence. activation, % at 5 µM. actives 2.5% (n = 320,000). AID 2796; in the data active = activation above about 47%;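 also: 0% = vehicle wells and 100% = reference agonist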
Target sequence (P35869 whole entry, looked up): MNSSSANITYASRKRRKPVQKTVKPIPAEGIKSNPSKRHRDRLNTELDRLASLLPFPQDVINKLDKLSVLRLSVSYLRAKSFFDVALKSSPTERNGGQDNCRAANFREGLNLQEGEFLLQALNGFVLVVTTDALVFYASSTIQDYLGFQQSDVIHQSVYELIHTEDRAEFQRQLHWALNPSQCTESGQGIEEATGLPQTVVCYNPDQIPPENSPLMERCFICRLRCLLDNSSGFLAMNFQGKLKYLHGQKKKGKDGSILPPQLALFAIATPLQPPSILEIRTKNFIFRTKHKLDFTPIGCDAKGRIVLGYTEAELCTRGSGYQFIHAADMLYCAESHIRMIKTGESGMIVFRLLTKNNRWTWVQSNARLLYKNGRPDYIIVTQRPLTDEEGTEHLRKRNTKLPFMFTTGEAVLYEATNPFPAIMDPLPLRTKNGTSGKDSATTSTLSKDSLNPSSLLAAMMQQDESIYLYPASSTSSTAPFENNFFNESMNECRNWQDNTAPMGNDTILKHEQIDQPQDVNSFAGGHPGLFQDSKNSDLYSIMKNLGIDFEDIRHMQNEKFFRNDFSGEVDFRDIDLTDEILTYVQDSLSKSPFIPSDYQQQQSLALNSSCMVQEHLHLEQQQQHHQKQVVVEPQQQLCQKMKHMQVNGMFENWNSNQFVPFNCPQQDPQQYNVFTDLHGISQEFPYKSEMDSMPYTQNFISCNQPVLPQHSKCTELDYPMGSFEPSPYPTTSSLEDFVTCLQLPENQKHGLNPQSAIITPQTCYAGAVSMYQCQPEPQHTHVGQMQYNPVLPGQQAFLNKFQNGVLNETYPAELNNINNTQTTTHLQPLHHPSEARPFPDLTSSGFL
AI-2 QS mod: modulators of Vibrio harveyi AI-2 quorum sensing system. Vibrio harveyi JMH597 AI-2 luminescence/OD600 ratio, 9 h; hits give low values; strain lacks LuxN and CqsS sensors; 0 = neutral-control median. activity change, % at 7.5 µM. actives 0.4% (n = 300,000). AID 2094; in the data active = activity change below about -75%, passing the limit was not always enough;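 also: luminescence divided by OD600 gain over 9 h not by final OD600 alone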
MsrA act: activators of bovine methionine sulfoxide reductase A; purified bovine MsrA, absorbance read-out; activation, % at 10.6 µM; actives 0.3% (n = 360,000); in the data active = activation above about 7.5%;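 also: 0% = vehicle and 100% = reference activator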
TbMetRS inhib: Trypanosoma brucei MetRS inhibition. actives 0.4% (n = 360,000). purified T. brucei MetRS, ATP depletion, Kinase-Glo luminescence. AID 624268. inhibition, % at 11.9 µM;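 active = inhibition above a per-plate cutoff of the control wells' mean inhibition plus 3 SD, cut at about 5.5% in these data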;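 also: 0% = DMSO wells median and 100% = median of wells with control inhibitor compound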
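System: purified T. brucei MetRS enzyme / Detection: Kinase-Glo luciferase luminescence reporting remaining unconsumed ATP / Medium: HEPES buffer with MgCl2, KCl, DTT, spermine, BSA, pyrophosphatase / Replication: singlicate, one well per compound / Evaluation: percent inhibition relative to median high and low control wells / Schedule: 2 h aminoacylation at 25 °C after 15 min preincubation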
MsrA inh: bovine MsrA inhibition. purified bovine MsrA, absorbance read-out. inhibition, % at 15.5 µM. actives 0.75% (n = 360,000); in the data active = inhibition above about 4.5%;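 also: 0% = vehicle wells with enzyme and 100% = reference inhibitor wells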
Tb MetRS conf: Trypanosoma brucei MetRS inhibition confirmed. T. brucei MetRS enzyme, luminescence (ATP depletion). AID 624412. actives 93% (n = 1,400). shares compounds with TbMetRS inhib. inhibition, % at 11.9 µM; in the data active = inhibition above about 7%
Jurkat tox: counter-screen for T. brucei MetRS inhibitors: Jurkat cell cytotoxicity; inhibition, % at 8.3 µM; AID 624413; actives 12% (n = 1,400); shares compounds with TbMetRS inhib; Jurkat cells viability, ATP luminescence; in the data active = inhibition above about 15%;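 also: 0% = vehicle and 100% = reference inhibitor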
TbMetRS FP orth: inhibits T. brucei methionyl tRNA synthetase in orthogonal FP test; purified T. brucei MetRS, fluorescence polarization; shares compounds with TbMetRS inhib; inhibition, % at 11.9 µM; AID 651607; actives 44% (n = 1,400); in the data active = inhibition above about 17%;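 also: 0% = vehicle wells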
Numbers without * were called inactive; nt = not tested or not shown.

SMILES	m5-HT2A agonist	AHR act	AI-2 QS mod	MsrA act	TbMetRS inhib	MsrA inh	Tb MetRS conf	Jurkat tox	TbMetRS FP orth
CN(CC(=O)Nc1ccc(Cl)c(C(F)(F)F)c1)C(=O)/C=C/c1cccs1	-8.0	1.1	nt	-0.9	20.6*	0.5	70.3*	4.7	41.1*
CCn1cnc2cc(NCc3ccc(C)cc3)ccc21	-5.4	34.5	-54.8	-0.5	0.1	-0.6	nt	nt	nt
COc1ccc(N(CC(=O)Nc2ccc3c(c2)OCO3)S(=O)(=O)c2ccccc2)cc1	-2.8	42.2	23.6	-1.4	0.4	-0.5	nt	nt	nt
C=CCn1c(Br)nc2c1c(=O)n(C)c(=O)n2C	-2.9	-1.3	11.0	-2.0	-0.2	-0.5	nt	nt	nt
CCOC(=O)CN1C(=O)[C@]2(OCCC=C[C@H]2C)c2c(Br)cccc21	nt	nt	nt	nt	nt	-0.1	nt	nt	nt
CC1CC(C)CN(C(=O)COC(=O)COc2ccc(C#N)cc2)C1 (centres undefined)	-0.4	-0.6	nt	-1.3	-0.3	-0.7	nt	nt	nt
O=C(Nc1cc(Cl)ccc1F)c1ccc(-n2cncn2)c([N+](=O)[O-])c1	-4.9	8.8	29.7	-6.0	21.8*	0.5	58.5*	-2.2	21.0*
Cc1cccc(Nc2nc3ccccc3n3nnnc23)c1	-7.3	30.4	4.0	-1.3	-0.1	1.5	nt	nt	nt
O=C(CSc1nc2cc3ccccc3cc2[nH]1)Nc1ccc(F)cc1	2.4	10.9	-1.4	-3.9	21.8*	1.3	28.3*	6.8	22.9*
COC(=O)[C@]12C[C@H](CC(=O)N3CCCCC3)C(=O)N(Cc3ccccc3)C1=C[C@H](C(C)C)O[C@@H]2C1CC1	nt	nt	nt	nt	nt	0.5	nt	nt	nt
COc1ccc2c(C)cc(N3CCCCCC3)nc2c1	-5.7	2.3	11.4	-0.5	0.1	2.0	nt	nt	nt
C[C@H](CO)N1C[C@H](C)[C@@H](CN(C)C(=O)Nc2ccccc2)OCc2cn(nn2)CCCC1=O	nt	nt	nt	nt	nt	-1.2	nt	nt	nt
CCCCN(CCCC)c1nc(-c2ccncc2)nc2ccccc12	-5.1	7.5	9.8	-0.6	-0.1	0.0	nt	nt	nt
Cc1cccc(C)c1-n1nnnc1-c1nc2cc3ccccc3cc2[nH]c1=O	4.0	nt	nt	-1.1	54.3*	0.7	55.8*	70.4*	19.4*
CCNC(=S)NCc1ccco1	-0.6	6.2	15.2	-1.5	0.3	1.6	nt	nt	nt
COc1cccc(/C(O)=C/c2nc3ccc(C(=O)NCCc4cccc(C)c4)cc3[nH]c2=O)c1	-2.3	0.8	6.8	-7.7	7.4*	0.4	6.6*	15.1*	3.0
Clc1ccc2[nH]c3c(c2c1)CCc1cn[nH]c1-3	-3.1	96.0*	10.6	-3.0	31.7*	1.4	28.2*	4.8	99.7*
Clc1ccc(CNc2ncnc3[nH]ncc23)cc1Cl	-2.0	nt	nt	-2.3	7.1*	-0.4	28.6*	-1.5	17.0*
C[C@H]1CN([C@@H](C)CO)C(=O)Cc2cc(NC(=O)Nc3ccccc3)ccc2O[C@H]1CN(C)Cc1ccccc1	-0.9	nt	nt	-4.9	9.5*	1.9	30.7*	4.4	19.9*
O=C(CSc1nc2ccccc2[nH]1)Nc1nc(-c2ccc(Br)cc2)cs1	2.1	48.0*	24.6	-3.0	19.9*	0.8	35.9*	9.0	71.3*
CCCCCCCCN1C(=O)[C@@H](CC(=O)N2CCN(C(=O)OCC)CC2)C[C@@]2(C(=O)OC)C1=C[C@H](C(C)(C)C)O[C@@H]2C	nt	nt	nt	nt	nt	0.1	nt	nt	nt
O=C(O)[C@H]1CCCN1C(=O)c1ccccc1N1C(=O)[C@@H]2Cc3c([nH]c4ccccc34)C(c3cccc(Cl)c3)N2C1=O (some centres undefined)	-0.1	20.6	40.3	-1.9	8.3*	1.6	18.3*	4.2	8.0
CC(=O)OC/C=C(\C)CCC=C(C)C	-2.4	0.9	nt	-0.7	0.0	0.3	nt	nt	nt
COc1ccc(/C=C(/C#N)c2cccnc2)cc1OC	-1.4	64.3*	15.1	-4.0	15.8*	2.2	21.4*	-4.7	14.9
Cc1ccc2nc(C(Cl)(Cl)Cl)nc(N/N=C/c3ccc([N+](=O)[O-])cc3)c2c1	-2.0	nt	nt	-3.0	-0.6	-0.5	nt	nt	nt
SMILES	m5-HT2A agonist	AHR act	AI-2 QS mod	MsrA act	TbMetRS inhib	MsrA inh	Tb MetRS conf	Jurkat tox	TbMetRS FP orth
Cc1cccc(NC(=O)NCCCCc2ccccc2)c1	-6.0	13.3	-15.1	-6.5	-0.2	-0.6	nt	nt	nt
Cc1ccc2cc3c(=O)n(C)cc(C=O)c3nc2c1	-2.2	nt	nt	-4.5	-0.5	-0.1	nt	nt	nt
Nc1c(Cl)ncnc1Nc1ccc(C(=O)O)cc1	0.0	nt	nt	-6.4	45.7*	4.0	73.9*	-7.0	46.3*
CC(O)CN1C(=O)C(CC(=O)Nc2ccc(Cl)cc2)SC1=Nc1ccccc1 (centres undefined)	-3.1	0.6	2.2	-1.2	26.5*	nt	52.6*	2.2	21.8*
O=[N+]([O-])c1ccc(N/N=C/c2c[nH]c3ccccc23)cc1	-13.1	1.4	-4.9	4.8	7.5*	0.0	12.3*	20.9*	54.8*
COC(=O)C1=C(C)N(Cc2cccc(C(F)(F)F)c2)C(=NCc2ccc3c(c2)OCO3)NC1c1ccccc1C(F)(F)F (centres undefined)	nt	nt	nt	nt	nt	-1.8	nt	nt	nt
O=C(CN1CCOCC1)Nc1nc(-c2ccccc2)cs1	4.5	20.6	2.9	0.2	6.7*	-0.2	1.8	3.5	1.2
Cc1nnc(SCC(=O)Nc2ccc(S(N)(=O)=O)cc2)n(N)c1=O	1.0	0.7	nt	-2.0	-0.1	1.1	nt	nt	nt
Cc1ccc2c(c1)c1nnc(SCC(=O)Nc3cccc(Cl)c3C)nc1n2CC(=O)O	-3.5	7.4	17.5	-2.1	22.6*	2.5	64.6*	-7.0	32.7*
Cn1c(SCC(=O)Nc2ccc3cn[nH]c3c2)nnc1-c1cnccn1	-5.0	30.2	7.8	-0.3	7.8*	0.7	14.2*	-4.2	9.0
Cc1ccc(C2=NS(=O)(=O)N(C)C(C(=O)NCc3ccc(F)cc3)=C2)cc1	-3.7	4.5	18.4	-4.7	9.8*	1.9	17.1*	-3.0	11.7
Cc1cc(NC(=O)COC(=O)CCCOc2ccc(Cl)cc2C)no1	1.4	3.6	16.7	-11.2	6.5*	0.4	11.5*	-0.7	8.2
CC1CCN(C(=O)CN(c2cccc(F)c2)S(C)(=O)=O)CC1	-2.0	1.0	11.0	-7.2	-0.7	0.6	nt	nt	nt
Oc1ccc(/C=N/Nc2ccnc3cc(Cl)ccc23)cc1O	2.6	4.6	4.9	-4.4	5.6*	-1.4	12.8*	76.9*	26.0*
